Assay [1] in a line: Selectivity ratio of IC50 for antiproliferative activity against NMS-873-resistant human HCT-116 cells to IC50 for antiproliferative activity against human HCT-116 cells. Format: functional.
In assay [2] the target is T1, Transitional endoplasmic reticulum ATPase (Homo sapiens, UniProt P55072). In words: Inhibition of p97 in human HeLa cells assessed as reduction in proteasomal turnover of p97-dependent reporter substrate UbG76V-GFP incubated for 120 mins by GFP fluorescence imaging.
Target sequence in this assay (P55072 whole entry): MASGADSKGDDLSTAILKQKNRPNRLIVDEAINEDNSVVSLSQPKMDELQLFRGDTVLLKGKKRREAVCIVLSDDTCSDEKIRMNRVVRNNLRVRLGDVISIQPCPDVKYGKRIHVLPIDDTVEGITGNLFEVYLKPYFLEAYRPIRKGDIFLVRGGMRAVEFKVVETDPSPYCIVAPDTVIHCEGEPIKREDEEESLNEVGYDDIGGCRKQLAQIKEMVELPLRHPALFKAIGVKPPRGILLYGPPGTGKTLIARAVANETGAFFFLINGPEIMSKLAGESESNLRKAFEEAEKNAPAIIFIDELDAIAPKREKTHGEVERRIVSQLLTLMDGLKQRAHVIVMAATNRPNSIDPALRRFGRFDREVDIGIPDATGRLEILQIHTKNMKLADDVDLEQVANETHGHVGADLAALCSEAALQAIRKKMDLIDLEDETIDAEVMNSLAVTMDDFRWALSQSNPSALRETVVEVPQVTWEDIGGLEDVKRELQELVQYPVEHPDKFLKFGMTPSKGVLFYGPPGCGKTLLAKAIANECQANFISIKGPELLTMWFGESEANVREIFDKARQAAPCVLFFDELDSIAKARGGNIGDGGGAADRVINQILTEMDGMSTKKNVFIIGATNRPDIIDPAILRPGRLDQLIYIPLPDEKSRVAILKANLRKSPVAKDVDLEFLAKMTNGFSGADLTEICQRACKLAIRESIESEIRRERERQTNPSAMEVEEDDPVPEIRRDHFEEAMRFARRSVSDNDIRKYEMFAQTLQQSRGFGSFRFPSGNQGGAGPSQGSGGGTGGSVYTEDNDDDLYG
Assay [3] addresses T1, Transitional endoplasmic reticulum ATPase. In words: Inhibition of His6-tagged p97 (unknown origin) expressed in Escherichia coli BL21 (DE3) assessed as reduction in ATPase activity measured after 60 mins by biomol green reagent based assay. An outline of the steps: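 His6-p97 expressed in E. coli BL21(DE3), purified by Ni-NTA and gel filtration (500–600 kDa fractions, ≥95% pure). Phosphate read by Biomol Green at 635 nm. Eight-dose titrations; IC50 from six replicates. Thiol tests added DTT or cysteine during preincubation.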
Target sequence in this assay (P55072 whole entry): as above

Assay [4] is described as follows: Inhibition of proteasomal turnover of p97-independent ODD-luciferase reporter substrate in human HeLa cells incubated for 120 mins by luciferase reporter gene assay. It counts as functional, cell-based. To be noted: 2 h. An outline of the steps:
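HeLa cells co-expressing UbG76V-GFP and ODD-Luc were seeded at 5000/well in clear DMEM with 2.5% FBS. They were pretreated with 4 μM MG132 for 60 min at 37 °C, washed with PBS, then given cycloheximide plus compound for 120 min at 37 °C and washed. GFP was read by high-content confocal imaging, then luminescence after 10 min with D-luciferin at r.t. IC50 was fitted from quadruplicates.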
Background: In a reporter assay the amount or activity of a reporter protein is the signal.

A short description of assay [5]: Inhibition of yeast Cdc48 T532C mutant assessed as reduction in ATPase activity measured after 60 mins by biomol green reagent based assay. Set-up: species or system Saccharomyces cerevisiae. An outline of the steps:
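Yeast Cdc48 ATPase activity with 200 μM ATP in Tris pH 7.4 buffer containing MgCl2, EDTA, TCEP and Triton X-100, 60 min at room temperature. Biomol Green read at 635 nm. Eight-dose titration; IC50 from six replicates.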

Assay [6] concerns the target T1, Transitional endoplasmic reticulum ATPase. In words: Irreversible inhibition of p97 in human HeLa cells assessed as reduction in p97-dependent reporter substrate UbG76V-GFP degradation preincubated followed by washout and measured after 17 hrs by luciferase reporter gene assay. Format: cell-based. Conditions: in the assay text read “GFP fluorescence assay” for “luciferase reporter gene assay”. An outline of the steps:
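HeLa cells expressing UbG76V-GFP/ODD-Luc, 5000 cells/well in DMEM with 2.5% FBS. Pretreated with 4 μM MG132 for 60 min at 37 °C, PBS-washed, then given cycloheximide plus compound for 120 min. After washout, GFP decay followed in cycloheximide for an additional 17 h. GFP read by high-content imaging; luciferase read with D-luciferin; quadruplicates.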
Target sequence in this assay (P55072 2-806 limits assumed): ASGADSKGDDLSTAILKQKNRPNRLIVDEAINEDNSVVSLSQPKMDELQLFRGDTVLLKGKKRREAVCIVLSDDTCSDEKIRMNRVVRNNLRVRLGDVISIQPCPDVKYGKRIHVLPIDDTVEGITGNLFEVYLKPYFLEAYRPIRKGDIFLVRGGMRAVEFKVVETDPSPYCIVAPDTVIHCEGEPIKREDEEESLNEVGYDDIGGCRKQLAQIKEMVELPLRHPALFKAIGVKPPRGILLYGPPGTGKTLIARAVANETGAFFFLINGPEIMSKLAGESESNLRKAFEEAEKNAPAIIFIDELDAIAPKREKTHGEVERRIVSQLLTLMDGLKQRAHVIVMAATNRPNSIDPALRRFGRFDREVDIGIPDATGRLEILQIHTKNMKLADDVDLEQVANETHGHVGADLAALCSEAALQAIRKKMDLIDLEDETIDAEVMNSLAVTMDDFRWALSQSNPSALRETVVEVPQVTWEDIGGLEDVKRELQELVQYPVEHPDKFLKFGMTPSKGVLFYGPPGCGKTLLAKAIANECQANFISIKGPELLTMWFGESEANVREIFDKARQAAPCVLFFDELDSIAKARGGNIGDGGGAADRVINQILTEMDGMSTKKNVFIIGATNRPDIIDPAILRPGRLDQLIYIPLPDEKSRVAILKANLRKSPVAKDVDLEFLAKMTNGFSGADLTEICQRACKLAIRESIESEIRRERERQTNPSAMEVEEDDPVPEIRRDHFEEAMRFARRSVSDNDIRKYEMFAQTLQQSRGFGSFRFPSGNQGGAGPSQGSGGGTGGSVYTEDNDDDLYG

Activity calls are given as the source filed them. The calls are words filed in the database; no cut-off is given here. Where a SMILES comes first, the peptide text is derived from it. [ ]: non-standard residue; d: D form. The star is where a group is joined. Cbz = O=C(OCc1ccccc1)*

Take `Cc1cc(OCc2nnc(SC3CCCC3)n2-c2cccnc2)ccc1-c1ccc(S(C)(=O)=O)cc1`: the Selectivity ratio in assay [1] came to 4.5.
Broadly, the IC50 is the point on the concentration scale where inhibition reaches its midpoint. With `Cc1ccc(-c2c(C(=O)CF)n(CCCO)c3ncnc(N)c23)cc1`, the IC50 is 47 µM in assay [2], greater than 30 µM in assay [3] and 39 µM in assay [4].
Taken in the same sequence, the figures for `COc1ccc(/C=C/[N+](=O)[O-])cc1OC` were 1.9 µM, 3.1 µM and 1.8 µM.
With `CCC(=O)Oc1ccc(/C=C/[N+](=O)[O-])cc1OC`, the IC50 in assay [2] was determined as 4.3 µM; in assay [3], 3.4 µM; in assay [4] it was 1.6 µM.
In the case of `CC(C)(C)n1nc(-c2ccccc2)c2c(N)ncnc21`, the IC50 is greater than 30 µM in assay [2], greater than 100 µM in assay [3], greater than 30 µM in assay [4] and greater than 100 µM in assay [5].
Regarding `O=[N+]([O-])/C=C/c1c(F)c(F)c(F)c(F)c1F`, the IC50 was 2.7 µM in assay [2], 2.4 µM in assay [3] and 2.1 µM in assay [4].
Take `C=CC(=O)Nc1ncnc2c1c(-c1ccc3ccccc3c1)nn2C(C)(C)C`: the IC50 in assay [2] is 2 µM; in assay [3] it was 3 µM; in assay [4], greater than 30 µM; in assay [5], 24 µM.
For `O=[N+]([O-])/C=C/c1ccc(F)c(Br)c1`, the IC50 in assay [2] was found to be 1.8 µM; in assay [3] it was 1.7 µM; in assay [4] it was 2 µM.
In the case of `CC1(C)C(N(O)C(=O)Nc2ccc(Cl)cc2)N(c2ccc(Cl)cc2)C(=O)N1CC(=O)N/N=C/C=C/c1ccc([N+](=O)[O-])o1` (stereo not given), the IC50 is 3.7 µM in assay [2] and greater than 30 µM in assay [3].
Take `COc1cc(/C=C/[N+](=O)[O-])ccc1O`: the IC50 in assay [2] is 6.8 µM; in assay [3], 13 µM; in assay [4] it was 5 µM.
For the compound `CC(C)(C)n1nc(-c2ccccc2)c2c(NC(=O)CCl)ncnc21`, the half-inhibitory concentration (IC50) in assay [2] was 31 µM; in assay [3] it was 4.5 µM; in assay [4], greater than 30 µM; in assay [5], 35 µM.
In the case of `C=CC(=O)Nc1ncnc2c1c(-c1ccc(-c3ccccc3)cc1)nn2C(C)(C)C`, the IC50 in assay [2] is 2.1 µM; in assay [3], 2.8 µM; in assay [4], greater than 30 µM.
Turning to `O=[N+]([O-])/C=C/c1ccc2c(c1)OCO2`, the IC50 was 1.6 µM in assay [2], 1.7 µM in assay [3] and 3.9 µM in assay [4].
With `Cc1ccc(-c2c(C(=O)CCl)n(CCCO)c3ncnc(N)c23)cc1`, the figures for the IC50 in assay [2], in assay [3] and in assay [4] were 5.8 µM, 3.9 µM and 4 µM, respectively.
`O=[N+]([O-])/C=C/c1cccnc1`: the IC50 in assay [2] is 2.9 µM; in assay [3], 0.7 µM; in assay [4] it was 3 µM.
For `CNc1ncnc2c1c(-c1ccc3ccccc3c1)nn2C(C)(C)C`, the IC50 in assay [2] is greater than 30 µM; in assay [3], greater than 50 µM; in assay [4], greater than 30 µM.
For the compound `Cc1ccc(C(=O)C#Cc2ccccc2)cc1`, the IC50 in assay [2] was 3.4 µM; in assay [3], 0.2 µM; in assay [4], 5.2 µM.
Consider `CC(C)(C)n1nc(-c2ccc(-c3ccccc3)cc2)c2c(N)ncnc21`, for which the IC50 is greater than 30 µM in assay [2], greater than 50 µM in assay [3] and greater than 30 µM in assay [4].
On to `C=CC(=O)Nc1ccc2ncnc(Nc3ccc(-c4ccccc4)cc3)c2c1`, for which the figures for the IC50 in assay [2], in assay [3] and in assay [4] were 18 µM, 10 µM and 11 µM, respectively.
The corresponding values for `O=C(O)/C=C/c1ccc2c(c1)OCO2` are greater than 30 µM, greater than 30 µM and greater than 30 µM.
Consider `CC(C)C[C@@H](C=O)NC(=O)[C@@H](CC(C)C)NC(=O)[C@H](CC(C)C)NC(=O)OCc1ccccc1` (Cbz-Leu-[dL]-Leu-aldehyde), for which the inhibition entry in assay [6] is “inactive”.
`C=CC(=O)N(C(=O)C=C)c1ncnc2c1c(-c1ccccc1)nn2C(C)(C)C`: the IC50 is 5.4 µM in assay [2], 1.1 µM in assay [3], greater than 30 µM in assay [4] and 26 µM in assay [5].
The corresponding values for `C=CC(=O)N(C(=O)C=C)c1ncnc2c1c(-c1ccc3ccccc3c1)nn2C(C)(C)C` are 2.5 µM, 1.3 µM, greater than 30 µM and 22 µM.
Regarding `C=CC(=O)N(C(=O)C=C)c1ncnc2c1c(-c1ccc(-c3ccccc3)cc1)nn2C(C)(C)C`, the IC50 in assay [2] is 6.1 µM; in assay [3] it was 0.9 µM; in assay [4], greater than 30 µM.
Taken in the same sequence, the figures for `COc1cc(/C=C/[N+](=O)[O-])ccc1OC(=O)c1ccccc1` were 5.7 µM, 2 µM and 10 µM.
As to `O=[N+]([O-])/C=C/c1cccc([N+](=O)[O-])c1`, the IC50 in assay [2] came out at 1.7 µM; in assay [3], 1.2 µM; in assay [4], 4 µM.
Take `COc1cc(/C=C/[N+](=O)[O-])ccc1OC(C)=O`: the IC50 in assay [2] amounted to 5.7 µM; in assay [3], 3.6 µM; in assay [4], 2.3 µM.
Turning to `CC(C)(C)n1nc(-c2ccc3ccccc3c2)c2c(N)ncnc21`, the IC50 in assay [2] was greater than 30 µM; in assay [3], greater than 100 µM; in assay [4], greater than 30 µM; in assay [5] it was greater than 100 µM.

These data come from ChEMBL document CHEMBL4732155 (Eur J Med Chem, 2021).
